# Assay outcomes (PubChem)
# Rows were chosen to be rich in hits. Some 2.4% of all compounds tested hit in one or more screens of this group.
# Insulin prom inh – inhibitors of insulin promoter-driven GFP, primary screen, imaging, TRM-6 cells (human fetal islet line), eGFP reporter, cell count. hit rate 0.9% among 130,000. inhibition, % at 2 µM. reporter expression induced with tamoxifen;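 active means inhibition above the mean plus 3 SD, with well images judged a real hit on visual review, cut at about 60% in these data, passing the limit was not always enough; inconclusive means inhibition over the cutoff but images rejected on review; inactive means inhibition not above the cutoff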
# bCat nuc transl – modulators of beta-catenin nuclear translocation, primary screen, imaging, HeLa cells, immunofluorescence, high-content; nuclear translocation activity, % at 5 µM; hit rate 0.3% among 190,000; AID 1665, 2009;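 active means nuclear translocation activity above 50% at 5 µM, with a well cell count of 50 or more; inconclusive means wells under 50 cells across six images, flagged as toxic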;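 further: per-cell ratio of nuclear to cytoplasmic median beta-catenin stain intensity; plate controls were DMSO negative control for no effect and GSK-3 inhibitor IX positive control for full effect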
#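 Test system: human HeLa cells, native beta-catenin. Compound dosing: 5 µM primary single dose, 0.1% DMSO, 0.02–20 µM confirmation series. Incubation: compound exposure 24 h at 37°C. Detection: beta-catenin immunostaining with DAPI counterstain, 20x imaging, 6 fields/well. Read-out basis: Nuclear/cytoplasmic beta-catenin signal ratio, % activation.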
# ROMK mod – ROMK potassium channel modulators, primary screen, cell-based, thallium flux, MLSMR library; hit rate 2% among 130,000; B-score at 10 µM; Tet-inducible ROMK, thallium flux fluorescence; actives lie on both sides;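 active means signal ratio slope over the read window, or its plate-corrected B-score, at least 3 SD from the plate mean, either direction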;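 further: B-score of the F/F0 ratio slope over 7 to 12 s after thallium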
# Target sequence (P48048 whole entry, looked up): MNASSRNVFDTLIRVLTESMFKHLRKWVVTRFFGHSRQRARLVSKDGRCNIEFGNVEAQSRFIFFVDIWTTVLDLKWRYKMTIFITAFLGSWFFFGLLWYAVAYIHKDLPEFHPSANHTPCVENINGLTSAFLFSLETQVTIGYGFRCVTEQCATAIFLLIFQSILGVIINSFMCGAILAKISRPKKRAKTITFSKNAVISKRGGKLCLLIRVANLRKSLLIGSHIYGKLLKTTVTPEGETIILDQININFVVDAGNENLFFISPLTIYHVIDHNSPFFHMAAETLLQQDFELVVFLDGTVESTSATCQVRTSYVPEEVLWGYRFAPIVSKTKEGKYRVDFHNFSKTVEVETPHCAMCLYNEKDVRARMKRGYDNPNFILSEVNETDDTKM
# HSV augment – enhancers of HSV replication in host cells, fold increase, host cell viability | HSV replication augmentation in cells | maximum fold increase | hit rate 0.005% among 220,000 | AID 1956, 2009; in the data active means maximum fold increase above about 1.5; inconclusive means no clear call, values can overlap the other calls; tested in PC3 cells
# MT stabilizer – microtubule stabilizers in HeLa cells, primary screen, imaging, high-content imaging; HeLa tubulin immunostaining HCS, 24 h; share of cells brighter than vehicle mean+2SD; % tubulin-high responders, % at 10 µM; hit rate 0.83% among 200,000;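 active means plate Z-score above 3 for both tubulin-high and condensed-nucleus cell shares, with cell loss under 80%, at 10 µM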;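 further: anti alpha tubulin signal scored within the nucleus-defined area of each cell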
# ROMK hit retest – ROMK channel modulator hit retest, confirmation, cell-based, thallium flux, duplicate, resupplied hits. fluorescence ratio; active compounds read low. AID 1917, 2009. hit rate 54% among 3,000. shares compounds with ROMK mod. normalized thallium flux (F/F0 slope) at 10 µM;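 active means Flux at 10 µM at least 3 SD below or above vehicle control mean in one or both replicates; inconclusive means no clear call, values can overlap the other calls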
# * = called active by the depositor; i = inactive; ? = inconclusive; . = no result shown.
SMILES,Insulin prom inh,bCat nuc transl,ROMK mod,HSV augment,MT stabilizer,ROMK hit retest
Cc1cc(C)n(CCC(=O)N/N=C/c2ccc(O)cc2)n1,.,-2,.,i,3,.
CCC(C(=O)O)N1C(=O)/C(=C/C(C)=C/c2ccccc2)SC1=S (stereo unspecified),.,-1,.,i,.,.
CCCCn1c(=N)n(CC(O)COc2cccc(C)c2)c2ccccc21 (stereo unspecified),-36,-8,-5.8*,i,6,0.051*
CC(C)(C)c1cc(C(=O)NNc2cccc(Cl)c2)n(Cc2ccccc2)n1,.,0,.,i,.,0.057*
CCOc1cc(/C=N/n2cnnc2)cc(Br)c1O,-11,-1,.,i,4,0.077
Cc1cccc(C(=O)N2CCC(=O)N(C(COCc3ccccc3)Cc3ccccc3)CC2)c1 (stereo unspecified),-27,.,-1.6,i,2,.
Cc1cccc(C(=O)N2c3ccccc3C(=O)OC2c2ccc3c(c2)OCO3)c1 (stereo unspecified),.,-2,0.74,.,3,.
Cc1ccc(-n2c(O)c(/C=N/NC(=O)C3COc4ccccc4O3)c3ccccc3c2=O)cc1 (stereo unspecified),35,.,-2.7*,i,2,0.052*
O=C(CSc1nc2ccccc2[nH]1)NCC1CCCO1 (stereo unspecified),.,-1,.,i,3,.
CCOC(=O)Cc1cc(=O)n2[nH]cc(-c3cccc(Br)c3)c2n1,.,-2,0.83,i,2,.
c1ccc2c(-c3ccncc3)c[nH]c2c1,45,-3,4*,i,6,0.091
COc1ccc(N2C(=O)CC(c3cc(OC)c(OC)c(OC)c3)CC2=O)cc1,.,1,-0.54,i,.,.
COc1ccc2cc3c(N)nn(C(=O)Cc4ccccc4OC)c3nc2c1,.,.,.,i,5,.
C=CC[n+]1c(/C=C2\C=Cc3cc(C)ccc3N2CC)ccc2ccccc21,-413,-2,-3.4*,.,12,0.053*
O=c1cc(/C=C/c2ccccc2)oc2ccccc12,19,-1,.,i,2,.
O=C1Nc2ccccc2/C1=C/c1cnc(-c2ccccc2)[nH]1,.,0,.,?,.,0.048*
COc1ccc(C(=O)c2no[n+]([O-])c2C(=O)c2ccc(OC)cc2)cc1,18,5,.,i,5,?
CCOc1ncccc1C(=O)N1CCN(c2cc(Cl)ccc2C)CC1,.,84*,3.3*,i,11,0.08
COc1ccc(-c2[nH]n(-c3ccc([N+](=O)[O-])cc3)c(=O)c2C=NCCN2CCNCC2)cc1,33,0,-3*,i,23,0.059*
CCOc1ccccc1CN1CCN(CC2=Cc3cc(OC)ccc3OC2)CC1CCO (stereo unspecified),.,-1,.,i,.,0.067*
CCOc1ccc(C(=O)/C=C/Nc2ccc(S(=O)(=O)Nc3onc(C)c3C)cc2)cc1,-138,-1,2.7*,i,3,0.089
CCOC(=O)c1n[nH]c2ccccc12,-11,-2,2.2*,.,5,0.073
CN(C)CCN1C(=O)C(O)=C(C(=O)c2ccco2)C1c1ccccc1F (stereo unspecified),6,.,.,i,2,0.076
Cn1c(=O)c2cc3ccccc3nc2n(C)c1=O,.,1,-5.1*,i,.,?
Cc1ccc(S(=O)(=O)N2CCOCC2)cc1N/N=C(\C#N)c1nc2ccccc2[nH]1,.,0,.,i,4,.
SMILES,Insulin prom inh,bCat nuc transl,ROMK mod,HSV augment,MT stabilizer,ROMK hit retest
CCOC(=O)c1sc(NC(=O)CCN2CCN(C)CC2)c(C(=O)OCC)c1C,19,0,-1.6,i,2,.
NC(=S)N/N=C1\CCSc2ccc(Cl)cc21,.,1,-0.73,i,.,.
O=c1[nH]c(Cc2ccccn2)nc2scc(-c3ccccc3Cl)c12,-12,1,0.54,.,3,.
CC(C)C1C(C#N)=C(N)Oc2n[nH]c(-c3cccs3)c21 (stereo unspecified),.,-6,.,i,5,.
COCCn1nnnc1C(c1cccc(C(F)(F)F)c1)N1CCN(Cc2ccccc2)CC1 (stereo unspecified),8,-2,-3.9*,i,3,0.054*
COc1ccc(S(=O)(=O)N(C)C)cc1NC(=O)Cc1cccs1,30,4,0.94,i,4,.
Cc1cccc(COCC(Cc2ccccc2)N2CCN(C(=O)c3cccc(Cl)c3)CCC2=O)c1 (stereo unspecified),14,.,-2.9*,i,3,0.054*
C=CCNc1nc(-c2cc3ccccc3o2)cs1,.,2,.,i,3,.
CCc1nnc(NC(=O)Cc2ccc(Br)cc2)s1,.,0,-0.023,i,3,.
Cc1c(N=Cc2cc(Br)cc(Br)c2O)cccc1C(=O)O,23,1,3.4*,?,2,0.1*
COc1cc(C2CC(=O)c3cnc(NC(=O)COc4ccccc4)nc3C2)cc(OC)c1OC (stereo unspecified),.,-2,0.9,i,4,.
NC/C(=N\O)c1ccc(Cl)cc1Cl,47,0,-4.5*,i,3,0.056*
C=CCn1c(CNc2ccc(C)cc2)nnc1SCC(=O)N/N=C/c1ccc(O)cc1,29,1,0.098,i,2,.
Fc1cccc(F)c1-n1c(CN2CCOCC2)csc1=S,-27,0,0.44,i,2,.
CCN1C(=O)c2cccc3c(NS(=O)(=O)c4ccc(NC(C)=O)cc4)ccc1c23,-35,-5,.,i,1,.
COc1ccc(C2CNC(=O)C2)cc1OC1CCCC1 (stereo unspecified),-18,-1,.,i,3,.
CC(=O)c1ccc2c(c1)OCCOCCOc1ccccc1OCCOCCO2,.,-3,.,i,.,.
COc1ccc(NS(=O)(=O)c2cc(NC(=O)c3cc(F)c(F)c(F)c3F)ccc2N2CCCC2)cc1,.,0,.,i,.,0.084
CC(C)(C)N1CC2(c3ccccc3)CN(C(C)(C)C)CC(c3ccccc3)(C1)C2=O,-20,.,3*,i,3,0.075
CCCCCCn1c2c(c(=N)c3c1CCC3)CCC2,4,0,.,i,4,.
O=C(c1cccs1)c1no[n+]([O-])c1C(=O)c1cccs1,24,.,.,i,3,0.028*
CCOC(=O)N1CCC(N2CCN(S(=O)(=O)c3ccc(OC)cc3)CC2)CC1,.,0,-0.49,i,4,.
